According to ChEMBL document CHEMBL2429736, “Calix[4]arene methylenebisphosphonic acids as inhibitors of protein tyrosine phosphatase 1B” (Bioorg Med Chem Lett, 2013):
Calls of active or inactive are those of the source. The calls are words filed in the database; no cut-off is given here.

Tests used:
[1] = target: T1, Tyrosine-protein phosphatase non-receptor type 2 (Homo sapiens, UniProt P17706); experiment: Inhibition of TCPTP (unknown origin) assessed as p-nitrophenyl phosphate conversion to p-nitrophenol after 10 mins by spectrophotometric analysis
T1 sequence (P17706 whole entry): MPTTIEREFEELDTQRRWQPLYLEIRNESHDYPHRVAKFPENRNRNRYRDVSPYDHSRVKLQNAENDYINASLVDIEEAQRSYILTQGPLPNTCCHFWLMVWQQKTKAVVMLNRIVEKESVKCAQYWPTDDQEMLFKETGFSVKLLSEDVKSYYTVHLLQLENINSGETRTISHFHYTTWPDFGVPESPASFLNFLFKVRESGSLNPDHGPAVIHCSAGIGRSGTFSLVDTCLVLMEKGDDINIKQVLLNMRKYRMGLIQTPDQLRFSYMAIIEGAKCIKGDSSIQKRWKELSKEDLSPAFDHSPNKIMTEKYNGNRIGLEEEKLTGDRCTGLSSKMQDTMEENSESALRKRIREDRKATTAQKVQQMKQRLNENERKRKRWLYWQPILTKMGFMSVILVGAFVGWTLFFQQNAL
Procedure, shortened: (§1)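 p-Nitrophenyl phosphate substrate at 2 mM for TC-PTP and LAR, 1 mM for PTPbeta, 5 mM for CD45, 7 mM for SHP2. p-Nitrophenol release followed. IC50 read from dose-dependent curve as the concentration giving 50% activity after 10 min incubation.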

[2] = target: T2, Tyrosine-protein phosphatase non-receptor type 11 (Homo sapiens, UniProt Q06124); experiment: Inhibition of SHP2 (unknown origin) assessed as p-nitrophenyl phosphate conversion to p-nitrophenol after 10 mins by spectrophotometric analysis; procedure, shortened: as §1
T2 sequence (Q06124 whole entry): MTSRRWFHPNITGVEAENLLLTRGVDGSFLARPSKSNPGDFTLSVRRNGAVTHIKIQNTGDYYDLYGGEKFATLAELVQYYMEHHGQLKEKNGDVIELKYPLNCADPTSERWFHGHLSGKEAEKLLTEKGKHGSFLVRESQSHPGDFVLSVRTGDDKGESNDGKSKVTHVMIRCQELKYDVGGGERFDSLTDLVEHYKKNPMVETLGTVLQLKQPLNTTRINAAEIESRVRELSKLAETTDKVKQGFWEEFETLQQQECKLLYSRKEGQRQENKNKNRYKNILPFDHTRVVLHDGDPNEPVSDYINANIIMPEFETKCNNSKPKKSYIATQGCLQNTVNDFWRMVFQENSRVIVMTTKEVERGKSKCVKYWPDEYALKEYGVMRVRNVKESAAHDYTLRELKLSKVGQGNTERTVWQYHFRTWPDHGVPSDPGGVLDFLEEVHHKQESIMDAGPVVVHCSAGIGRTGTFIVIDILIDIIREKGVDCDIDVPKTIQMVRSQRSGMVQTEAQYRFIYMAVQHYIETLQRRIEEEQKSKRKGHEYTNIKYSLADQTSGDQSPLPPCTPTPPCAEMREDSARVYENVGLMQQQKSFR

[3] = target: T3, Receptor-type tyrosine-protein phosphatase C (Homo sapiens, UniProt P08575); experiment: Inhibition of CD45 (unknown origin) assessed as p-nitrophenyl phosphate conversion to p-nitrophenol after 10 mins by spectrophotometric analysis; procedure, shortened: as §1
T3 sequence (P08575 whole entry): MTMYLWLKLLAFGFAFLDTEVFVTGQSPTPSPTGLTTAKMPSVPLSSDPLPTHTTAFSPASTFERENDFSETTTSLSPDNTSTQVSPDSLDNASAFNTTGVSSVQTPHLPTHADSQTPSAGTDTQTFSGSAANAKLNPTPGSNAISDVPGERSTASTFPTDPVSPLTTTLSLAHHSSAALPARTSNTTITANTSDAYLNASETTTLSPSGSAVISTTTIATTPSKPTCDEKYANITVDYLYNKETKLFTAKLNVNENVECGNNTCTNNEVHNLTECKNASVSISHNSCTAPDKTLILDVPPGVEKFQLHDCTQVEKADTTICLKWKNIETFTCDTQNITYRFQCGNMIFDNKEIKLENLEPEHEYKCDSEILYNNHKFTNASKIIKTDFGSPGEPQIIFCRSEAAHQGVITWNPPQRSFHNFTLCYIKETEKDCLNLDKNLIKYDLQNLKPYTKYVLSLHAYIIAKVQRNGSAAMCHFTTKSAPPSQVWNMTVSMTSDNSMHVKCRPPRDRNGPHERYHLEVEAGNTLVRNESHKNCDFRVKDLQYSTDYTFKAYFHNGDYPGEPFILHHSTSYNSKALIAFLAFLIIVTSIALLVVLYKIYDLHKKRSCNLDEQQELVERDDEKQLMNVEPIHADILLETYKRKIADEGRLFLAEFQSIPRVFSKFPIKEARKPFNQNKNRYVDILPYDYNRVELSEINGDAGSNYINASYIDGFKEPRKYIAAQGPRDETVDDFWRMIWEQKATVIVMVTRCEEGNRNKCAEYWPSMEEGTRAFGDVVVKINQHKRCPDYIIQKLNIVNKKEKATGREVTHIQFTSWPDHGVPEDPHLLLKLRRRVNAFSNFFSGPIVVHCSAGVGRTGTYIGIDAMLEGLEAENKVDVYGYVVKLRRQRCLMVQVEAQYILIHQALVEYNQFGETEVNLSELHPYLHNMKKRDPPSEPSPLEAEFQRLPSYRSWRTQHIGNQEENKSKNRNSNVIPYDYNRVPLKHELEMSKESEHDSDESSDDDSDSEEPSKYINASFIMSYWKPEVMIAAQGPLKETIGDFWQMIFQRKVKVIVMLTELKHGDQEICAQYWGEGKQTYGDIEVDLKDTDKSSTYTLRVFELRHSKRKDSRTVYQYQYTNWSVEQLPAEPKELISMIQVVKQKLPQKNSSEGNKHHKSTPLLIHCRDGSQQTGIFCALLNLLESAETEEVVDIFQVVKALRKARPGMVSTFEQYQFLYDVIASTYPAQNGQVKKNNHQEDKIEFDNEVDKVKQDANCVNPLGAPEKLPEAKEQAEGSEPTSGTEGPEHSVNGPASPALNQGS

[4] = target: T4, Tyrosine-protein phosphatase non-receptor type 1 (Homo sapiens, UniProt P18031); experiment: Inhibition of recombinant truncated PTP1B (unknown origin) using pTyr1146 as substrate assessed as inorganic phosphate level after 20 mins by spectrophotometric analysis
T4 sequence (P18031 whole entry): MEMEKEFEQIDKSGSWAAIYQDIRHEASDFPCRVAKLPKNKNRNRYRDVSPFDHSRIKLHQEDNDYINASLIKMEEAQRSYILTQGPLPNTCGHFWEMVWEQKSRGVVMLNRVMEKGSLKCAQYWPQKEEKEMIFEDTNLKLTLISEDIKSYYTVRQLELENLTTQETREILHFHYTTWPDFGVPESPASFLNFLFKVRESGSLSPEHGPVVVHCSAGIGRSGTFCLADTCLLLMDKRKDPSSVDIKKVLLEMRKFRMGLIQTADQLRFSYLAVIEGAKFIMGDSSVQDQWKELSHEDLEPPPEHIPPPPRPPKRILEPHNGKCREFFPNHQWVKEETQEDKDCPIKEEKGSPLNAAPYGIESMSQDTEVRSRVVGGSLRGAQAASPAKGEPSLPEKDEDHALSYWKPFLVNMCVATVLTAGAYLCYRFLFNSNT
Procedure, shortened: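 Truncated recombinant PTP1B (40 nM) with 0.075 mM pTyr1146 in 50 mM Bis-Tris pH 7.2, 1.1 mM DTT, 0.1 M NaCl, 1 mM EDTA. Reaction started with enzyme, run 20 min at 37 C, stopped with malachite green, held 10 min at 37 C. Phosphate read at 620 nm against standard curve, corrected for no-enzyme, no-substrate and inhibitor blanks.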

[5] = target: Receptor-type tyrosine-protein phosphatase F (Homo sapiens, UniProt P10586); experiment: Inhibition of LAR (unknown origin) assessed as p-nitrophenyl phosphate conversion to p-nitrophenol after 10 mins by spectrophotometric analysis; procedure, shortened: as §1
Receptor-type tyrosine-protein phosphatase F, sequence (P10586 whole entry): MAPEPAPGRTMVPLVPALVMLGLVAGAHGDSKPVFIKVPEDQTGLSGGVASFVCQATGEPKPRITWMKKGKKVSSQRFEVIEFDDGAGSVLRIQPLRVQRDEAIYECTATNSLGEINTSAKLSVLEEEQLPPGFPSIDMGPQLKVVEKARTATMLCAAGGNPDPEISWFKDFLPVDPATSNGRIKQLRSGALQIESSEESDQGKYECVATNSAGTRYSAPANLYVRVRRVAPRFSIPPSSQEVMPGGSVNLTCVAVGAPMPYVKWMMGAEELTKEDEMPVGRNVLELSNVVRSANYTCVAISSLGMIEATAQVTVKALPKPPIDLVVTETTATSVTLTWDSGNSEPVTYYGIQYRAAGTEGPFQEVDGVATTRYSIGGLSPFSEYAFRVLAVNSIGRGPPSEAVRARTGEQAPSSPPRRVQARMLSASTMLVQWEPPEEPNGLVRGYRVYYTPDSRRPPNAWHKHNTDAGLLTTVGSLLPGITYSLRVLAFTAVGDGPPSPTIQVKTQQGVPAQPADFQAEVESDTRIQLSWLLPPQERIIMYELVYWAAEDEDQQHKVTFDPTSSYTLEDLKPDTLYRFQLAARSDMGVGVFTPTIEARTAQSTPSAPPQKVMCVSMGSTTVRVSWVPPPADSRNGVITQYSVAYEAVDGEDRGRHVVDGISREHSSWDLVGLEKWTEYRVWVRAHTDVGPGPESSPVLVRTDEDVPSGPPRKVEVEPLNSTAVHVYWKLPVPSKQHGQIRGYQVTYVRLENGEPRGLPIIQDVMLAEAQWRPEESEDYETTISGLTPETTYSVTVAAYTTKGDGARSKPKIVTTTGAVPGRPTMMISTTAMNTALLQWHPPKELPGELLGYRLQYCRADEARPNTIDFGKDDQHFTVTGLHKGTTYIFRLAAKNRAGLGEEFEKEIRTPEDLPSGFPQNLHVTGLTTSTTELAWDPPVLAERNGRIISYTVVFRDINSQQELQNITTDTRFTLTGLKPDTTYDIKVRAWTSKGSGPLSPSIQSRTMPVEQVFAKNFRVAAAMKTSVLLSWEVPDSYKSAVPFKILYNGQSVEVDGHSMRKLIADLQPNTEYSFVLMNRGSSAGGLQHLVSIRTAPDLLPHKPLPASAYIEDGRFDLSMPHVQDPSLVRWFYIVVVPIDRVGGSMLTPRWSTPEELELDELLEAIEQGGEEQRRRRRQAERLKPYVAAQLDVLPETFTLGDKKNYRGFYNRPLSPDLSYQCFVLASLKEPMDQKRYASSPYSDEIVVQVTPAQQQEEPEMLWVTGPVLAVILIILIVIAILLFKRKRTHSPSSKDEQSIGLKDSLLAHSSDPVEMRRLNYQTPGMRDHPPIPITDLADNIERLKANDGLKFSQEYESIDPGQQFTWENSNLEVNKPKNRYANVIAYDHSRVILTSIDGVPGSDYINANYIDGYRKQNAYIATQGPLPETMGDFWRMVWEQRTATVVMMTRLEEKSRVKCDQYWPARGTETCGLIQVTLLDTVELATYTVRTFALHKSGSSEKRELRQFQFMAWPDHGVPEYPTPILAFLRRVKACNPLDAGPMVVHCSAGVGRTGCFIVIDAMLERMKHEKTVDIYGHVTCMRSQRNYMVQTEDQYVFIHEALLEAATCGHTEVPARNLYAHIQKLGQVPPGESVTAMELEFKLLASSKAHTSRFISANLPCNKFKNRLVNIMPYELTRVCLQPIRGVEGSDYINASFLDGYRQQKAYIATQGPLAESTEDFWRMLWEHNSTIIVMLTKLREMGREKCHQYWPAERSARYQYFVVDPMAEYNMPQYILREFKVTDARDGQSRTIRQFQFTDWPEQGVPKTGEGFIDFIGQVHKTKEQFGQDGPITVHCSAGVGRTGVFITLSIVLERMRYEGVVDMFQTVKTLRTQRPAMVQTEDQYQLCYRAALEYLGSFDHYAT

[6] = target: T4, Tyrosine-protein phosphatase non-receptor type 1; experiment: Inhibition of recombinant full length PTP1B (unknown origin) assessed as p-nitrophenyl phosphate conversion to p-nitrophenol after 10 mins by spectrophotometric analysis
Procedure, shortened: (§2)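 Recombinant full-length PTP1B (5 nM final) in 50 mM Bis-Tris pH 7.2, 100 mM NaCl, 1 mM DTT, 2 mM EDTA, 1 vol % DMSO, 2 mM p-nitrophenyl phosphate plus inhibitor. Mixture preincubated 5 min at 37 C, started by adding enzyme. p-Nitrophenol release followed. IC50 taken from dose-response curve as 50% activity loss after 10 min.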

[7] = target: Receptor-type tyrosine-protein phosphatase beta (Homo sapiens, UniProt P23467); experiment: Inhibition of PTPbeta (unknown origin) assessed as p-nitrophenyl phosphate conversion to p-nitrophenol after 10 mins by spectrophotometric analysis; procedure, shortened: as §1
Receptor-type tyrosine-protein phosphatase beta, sequence (P23467 whole entry): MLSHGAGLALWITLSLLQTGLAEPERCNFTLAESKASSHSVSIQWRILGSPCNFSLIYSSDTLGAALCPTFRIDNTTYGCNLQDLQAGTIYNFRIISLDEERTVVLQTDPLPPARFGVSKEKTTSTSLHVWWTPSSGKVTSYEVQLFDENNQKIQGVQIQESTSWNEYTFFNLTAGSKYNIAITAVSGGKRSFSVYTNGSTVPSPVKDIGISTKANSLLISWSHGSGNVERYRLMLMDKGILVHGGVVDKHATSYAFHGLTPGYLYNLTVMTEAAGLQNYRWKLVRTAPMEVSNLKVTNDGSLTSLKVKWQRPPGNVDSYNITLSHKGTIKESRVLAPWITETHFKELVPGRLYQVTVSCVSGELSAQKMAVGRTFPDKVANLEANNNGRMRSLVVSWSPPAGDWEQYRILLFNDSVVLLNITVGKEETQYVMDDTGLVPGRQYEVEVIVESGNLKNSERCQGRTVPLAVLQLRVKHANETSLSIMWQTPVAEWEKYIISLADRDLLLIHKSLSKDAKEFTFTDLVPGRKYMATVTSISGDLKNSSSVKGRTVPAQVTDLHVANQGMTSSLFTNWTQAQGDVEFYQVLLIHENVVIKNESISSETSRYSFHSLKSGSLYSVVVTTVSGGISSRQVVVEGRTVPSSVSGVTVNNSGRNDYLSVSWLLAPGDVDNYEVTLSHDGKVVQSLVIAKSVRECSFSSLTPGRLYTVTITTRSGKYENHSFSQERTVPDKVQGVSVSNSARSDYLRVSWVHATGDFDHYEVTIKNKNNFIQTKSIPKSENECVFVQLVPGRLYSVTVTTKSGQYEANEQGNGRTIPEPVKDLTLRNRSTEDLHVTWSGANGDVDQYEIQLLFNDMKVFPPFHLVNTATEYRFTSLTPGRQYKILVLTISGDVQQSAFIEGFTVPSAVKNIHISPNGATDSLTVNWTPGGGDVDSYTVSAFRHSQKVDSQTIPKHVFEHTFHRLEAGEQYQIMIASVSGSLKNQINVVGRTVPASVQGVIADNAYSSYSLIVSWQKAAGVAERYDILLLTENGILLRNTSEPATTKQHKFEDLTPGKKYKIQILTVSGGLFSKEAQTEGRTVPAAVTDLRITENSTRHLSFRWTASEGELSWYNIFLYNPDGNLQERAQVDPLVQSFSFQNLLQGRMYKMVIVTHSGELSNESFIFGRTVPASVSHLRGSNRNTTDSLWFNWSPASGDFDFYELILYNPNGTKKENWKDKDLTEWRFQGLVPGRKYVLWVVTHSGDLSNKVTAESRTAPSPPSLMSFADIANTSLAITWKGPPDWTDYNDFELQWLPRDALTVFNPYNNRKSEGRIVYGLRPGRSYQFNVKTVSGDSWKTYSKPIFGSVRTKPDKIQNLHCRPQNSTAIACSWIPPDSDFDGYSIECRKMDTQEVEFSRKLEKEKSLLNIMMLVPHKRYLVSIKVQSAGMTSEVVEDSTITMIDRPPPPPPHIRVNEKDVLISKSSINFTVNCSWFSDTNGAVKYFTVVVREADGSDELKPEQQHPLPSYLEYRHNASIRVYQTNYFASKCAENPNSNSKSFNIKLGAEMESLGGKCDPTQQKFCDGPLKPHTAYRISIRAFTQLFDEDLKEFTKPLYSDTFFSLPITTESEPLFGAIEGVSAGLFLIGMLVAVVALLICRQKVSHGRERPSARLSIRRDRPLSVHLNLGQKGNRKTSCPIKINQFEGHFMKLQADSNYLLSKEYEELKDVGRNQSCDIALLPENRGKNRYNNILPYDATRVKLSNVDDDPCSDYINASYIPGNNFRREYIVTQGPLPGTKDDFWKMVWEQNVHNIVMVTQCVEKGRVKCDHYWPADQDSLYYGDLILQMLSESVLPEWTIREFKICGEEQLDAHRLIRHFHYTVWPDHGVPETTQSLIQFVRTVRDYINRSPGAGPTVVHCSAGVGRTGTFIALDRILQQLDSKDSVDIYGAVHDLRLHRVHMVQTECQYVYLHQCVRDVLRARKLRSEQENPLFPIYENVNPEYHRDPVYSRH

[8] = target: T4, Tyrosine-protein phosphatase non-receptor type 1; experiment: Competitive inhibition of recombinant full length PTP1B (unknown origin) assessed as p-nitrophenyl phosphate conversion to p-nitrophenol by Lineweaver-Burk plot analysis
[9] = organism: Homo sapiens; experiment: Selectivity ratio of IC50 for CD45 (unknown origin) to IC50 for recombinant full length PTP1B (unknown origin)
[10] = organism: Homo sapiens; experiment: Selectivity ratio of IC50 for TCPTP (unknown origin) to IC50 for recombinant full length PTP1B (unknown origin)
[11] = target: T5, Tyrosine-protein phosphatase non-receptor type 1 (Homo sapiens) (UniProt P18031); experiment: Inhibition of recombinant full length PTP1B (unknown origin) assessed as p-nitrophenyl phosphate conversion to p-nitrophenol by spectrophotometric analysis; conditions: TDE = time-dependent effect; procedure, shortened: as §2
T5 sequence (whole entry): T4 sequence (P18031 whole entry)

[12] = target: T6, Tyrosine-protein phosphatase non-receptor type 2 (Homo sapiens) (UniProt P17706); experiment: Inhibition of TCPTP (unknown origin) assessed as p-nitrophenyl phosphate conversion to p-nitrophenol by spectrophotometric analysis; conditions: TDE = time-dependent effect
T6 sequence (whole entry): T1 sequence (P17706 whole entry)

[13] = target: T4, Tyrosine-protein phosphatase non-receptor type 1; experiment: Reversible inhibition of recombinant full length PTP1B (unknown origin) assessed as p-nitrophenyl phosphate conversion to p-nitrophenol after 10 mins by spectrophotometric analysis; procedure, shortened: as §2
[14] = target: T5, Tyrosine-protein phosphatase non-receptor type 1 (Homo sapiens); experiment: Inhibition of recombinant full length PTP1B (unknown origin) assessed as p-nitrophenyl phosphate conversion to p-nitrophenol up to 20 uM after 10 mins by spectrophotometric analysis; procedure, shortened: as §2
[15] = target: T5, Tyrosine-protein phosphatase non-receptor type 1 (Homo sapiens); conditions: 50 uM

SMILES | IC50 [1] | IC50 [2] | IC50 [3] | IC50 [4] | IC50 [5] | IC50 [6] | IC50 [7] | Ki [8] | Ratio IC50 [9] | Ratio IC50 [10] | inhibition [11] | inhibition [12] | Ki [13] | inhibition [14] | inhibition [15]
CCCOc1c2cccc1Cc1cc(C(O)(P(=O)(O)O)P(=O)(O)O)cc(c1O)Cc1cccc(c1OCCC)Cc1cc(C(O)(P(=O)(O)O)P(=O)(O)O)cc(c1O)C2 | 22 µM | 9.2 µM | 59 µM | 7.3 µM | > 100 µM | 8.3 µM | 12 µM | – | – | – | – | – | – | – | –
CCCOc1c2cccc1Cc1cc(C(P(=O)(O)O)P(=O)(O)O)cc(c1O)Cc1cccc(c1OCCC)Cc1cccc(c1O)C2 | 9.3 µM | 1.8 µM | 5.7 µM | 3.7 µM | > 100 µM | 1.2 µM | 13 µM | 0.98 µM | 4 | 8 | tde | tde | 0.74 µM | – | –
CCCOc1c2cccc1Cc1cc(C(P(=O)(O)O)P(=O)(O)O)cc(c1O)Cc1cccc(c1OCCC)Cc1cc(C(P(=O)(O)O)P(=O)(O)O)cc(c1O)C2 | 4.9 µM | 2.6 µM | 22 µM | 3.9 µM | > 100 µM | 2.5 µM | – | – | – | – | – | – | – | – | –
CCCOc1c2cccc1Cc1cccc(c1O)Cc1cccc(c1OCCC)Cc1cccc(c1O)C2 | – | – | – | – | – | – | – | – | – | – | – | – | – | inactive | –
NCCCC(O)(P(=O)(O)O)P(=O)(O)O | – | – | – | – | – | – | – | – | – | – | – | – | – | – | inactive
CCCOc1c2cccc1Cc1cc(C(O)(P(=O)(O)O)P(=O)(O)O)cc(c1O)Cc1cccc(c1OCCC)Cc1cccc(c1O)C2 | 27 µM | 3.4 µM | 8.4 µM | 4.1 µM | ≥ 100 µM | 1.9 µM | 18 µM | – | 4 | 14 | tde | tde | 0.68 µM | – | –
